pIC50: −log10 of the molar value. Active and inactive are the calls of the source. The calls are words filed in the database; no cut-off is given here.

Series [1] in a line: Genotoxicity in human SH-SY5Y cells assessed as nuclear abnormalities by measuring total lobbed nucleus at 100 ug/ml incubated for 24 hrs by Hoechst 33258 staining based fluorescent microscopy (reference value: 5). Format: toxicity, cell-based. The settings on record: dose 100 µg/ml.
Series [2] is described as follows: Genotoxicity in human SH-SY5Y cells assessed as nuclear abnormalities by measuring total notched mutations at 100 ug/ml incubated for 24 hrs by Hoechst 33258 staining based fluorescent microscopy (reference value: 5). Format: toxicity, cell-based. As to conditions: dose 100 µg/ml.
For series [3], the system named is SH-SY5Y. In words: Neuroprotective activity against amyloid beta 1-42-treated human SH-SY5Y cells assessed as decrease in AChE activity incubated for 30 mins by microplate reader analysis (reference value: 459.6 +/- 32.152 mU/ml). The settings on record: dose 0.5 mM. Format: functional.
The nature of series [4]: Genotoxicity in human SH-SY5Y cells assessed as nuclear abnormalities by measuring total micronucleus at 100 ug/ml incubated for 24 hrs by Hoechst 33258 staining based fluorescent microscopy (reference value: 6). It counts as toxicity, cell-based. The settings on record: dose 100 µg/ml.
Series [5] can be described thus: Genotoxicity in human SH-SY5Y cells assessed as mean nuclear abnormalities measured per 1000 cells at 100 ug/ml incubated for 24 hrs by Hoechst 33258 staining based fluorescent microscopy (reference value: 0.016 +/- 0.007). It counts as toxicity, cell-based. As to conditions: dose 100 µg/ml.
For series [6], the target named is Acetylcholinesterase (Homo sapiens, UniProt P22303). In words: Inhibition of AChE (unknown origin) using acetylthiocholine iodide as substrate prewarmed for 10 mins followed by substrate addition measured after 15 mins by DTNB assay. The method, boiled down: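 Purified AChE at 0.005 unit per well in 50 mM Na2HPO4, pH 7.7. Test compound at 0.5 mM per well, read at 405 nm, then preincubated 10 min at 37 °C. Started with acetylthiocholine iodide and DTNB (each 0.5 mM per well). Absorbance at 405 nm after 15 min at 37 °C. Eserine reference, triplicate; % inhibition versus control, IC50 by kinetics fitting.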

Series [7] relates to SH-SY5Y. In words: Antialzheimer activity against RA/BDNF-treated human SH-SY5Y cells assessed as cell viability at 12.5 to 100 ug/ml incubated for 24 hrs by MTT assay. It counts as functional, cell-based. As to conditions: dose 12.5-100 µg/ml. The procedure, abridged: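 SH-SY5Y grown in DMEM:F12 with 10% FBS at 37 °C, 5% CO2. Differentiated with 10 µM retinoic acid to day 8 (3% FBS medium refreshed every 2 days), then 25 nM BDNF for 5 days. Compound exposure, then MTT for 3 h at 37 °C. Formazan dissolved in DMSO, absorbance at 570 nm. 1.0% Triton X-100 as control.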
On the technique in general: Tetrazolium dyes change colour on reduction, which living cells bring about.

Series [8] relates to SH-SY5Y. In words: Neuroprotective activity against amyloid beta 1-42-treated human SH-SY5Y cells assessed as increase in cell viability at 50 ug/ml incubated for 24 hrs by MTT assay relative to control. As to conditions: dose 50 µg/ml.
In series [9] the test system is SH-SY5Y. In words: Neuroprotective activity against amyloid beta 1-42-treated human SH-SY5Y cells assessed as reduction in beta amyloid aggregation by Congo Red dye based analysis relative to control. It counts as functional. Further details: scale not given: the % may be the effect or the level left. The procedure, abridged: (§1)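 SH-SY5Y differentiated with RA then BDNF. Aβ1-42 pre-fibrillized at 20 µM in medium for 24 h, then 20 µM added with compounds for 24 h. Cells fixed in 4% paraformaldehyde at 4 °C for 30 min. Stained with 1 µM Congo red for 1 h in the dark, washed with PBS, dye extracted into DMSO, absorbance at 497 nm.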

Series [10] concerns the target Beta-secretase 1 (Homo sapiens, UniProt P56817). In words: Inhibition of BACE1 (unknown origin) expressed in baculovirus expression system using Rh-EVNLDAEFKQuencher peptide substrate incubated for 90 mins by FRET assay.
Series [11] has as its system SH-SY5Y. Briefly: Neuroprotective activity against amyloid beta 1-42-treated human SH-SY5Y cells assessed as decrease in beta-secretase activity measured per mg protein incubated for 30 mins by microplate reader analysis (reference value: 54.35 +/- 4.34 RFU). It counts as functional. The settings on record: 0.5 h.
Series [12] concerns SH-SY5Y. In words: Neuroprotective activity against amyloid beta 1-42-treated human SH-SY5Y cells assessed as increase in cell viability at 25 ug/ml incubated for 24 hrs by MTT assay relative to control. The settings on record: dose 25 µg/ml.
Series [13] deals with SH-SY5Y. Briefly: Neuroprotective activity against amyloid beta 1-42-treated human SH-SY5Y cells assessed as reduction in beta amyloid aggregation by Congo Red dye based analysis. Format: functional, cell-based. The method, boiled down:
as §1

Acetylcholinesterase, sequence (P22303 whole entry): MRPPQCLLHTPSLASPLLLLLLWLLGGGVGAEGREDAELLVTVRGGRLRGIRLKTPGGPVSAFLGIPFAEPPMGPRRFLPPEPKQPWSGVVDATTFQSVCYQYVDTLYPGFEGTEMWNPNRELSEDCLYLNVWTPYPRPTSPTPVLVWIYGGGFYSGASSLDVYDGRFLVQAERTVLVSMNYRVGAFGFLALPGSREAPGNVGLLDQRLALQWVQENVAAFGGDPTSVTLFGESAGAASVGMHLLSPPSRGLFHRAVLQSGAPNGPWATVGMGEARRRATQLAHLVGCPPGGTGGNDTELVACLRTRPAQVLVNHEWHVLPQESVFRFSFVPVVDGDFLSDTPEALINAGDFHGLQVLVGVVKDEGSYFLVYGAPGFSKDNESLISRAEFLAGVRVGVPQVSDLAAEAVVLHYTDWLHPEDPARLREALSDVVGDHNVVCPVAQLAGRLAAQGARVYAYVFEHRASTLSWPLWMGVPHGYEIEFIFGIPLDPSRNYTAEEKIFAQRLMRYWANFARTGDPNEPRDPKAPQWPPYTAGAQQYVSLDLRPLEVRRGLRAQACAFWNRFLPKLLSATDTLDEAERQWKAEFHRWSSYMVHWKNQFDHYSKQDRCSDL
Beta-secretase 1, sequence (P56817 whole entry): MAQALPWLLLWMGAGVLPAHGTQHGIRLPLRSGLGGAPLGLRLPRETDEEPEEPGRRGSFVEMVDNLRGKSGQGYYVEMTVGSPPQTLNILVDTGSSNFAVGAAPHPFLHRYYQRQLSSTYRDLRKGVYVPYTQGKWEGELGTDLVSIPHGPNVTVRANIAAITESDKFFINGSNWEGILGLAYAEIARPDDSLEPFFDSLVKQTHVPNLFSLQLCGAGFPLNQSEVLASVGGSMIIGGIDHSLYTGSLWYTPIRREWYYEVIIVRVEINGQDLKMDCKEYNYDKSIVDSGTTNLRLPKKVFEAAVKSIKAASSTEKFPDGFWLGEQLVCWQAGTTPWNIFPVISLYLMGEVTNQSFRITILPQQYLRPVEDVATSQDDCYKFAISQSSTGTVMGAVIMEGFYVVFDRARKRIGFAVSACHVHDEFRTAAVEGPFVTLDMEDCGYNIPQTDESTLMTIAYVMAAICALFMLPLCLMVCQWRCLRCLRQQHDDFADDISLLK

Regarding `COc1ccc(/C=C/c2nc(-c3ccc(OC)cc3)cs2)cc1`, the Activity in series [1] was 6; in [2], 5; in [3] it was 397.6 mU/ml; in [4], 6; in [5] it was 0.017; in series [8] it was about 34%. In addition, the Activity in [9] is recorded as over 80%; in [11], 14.13 RFU. Also, the pIC50 (in general, the IC50 on a negative log10 scale, so that one unit is a factor of ten) in series [6] was 3.71; in [10], 4.11. Besides, in series [7], the outcome was Active.

Take `Brc1ccc(-c2csc(/C=C/c3ccccc3)n2)cc1`: the Activity in series [1] was 5; in [2] it was 9; in series [3] it was 375.6 mU/ml; in [4] it was 4; in [5], 0.017; in series [12], about 30%. In addition, the Activity in series [11] came out at 17.41 RFU. Moreover, the pIC50 was 3.64 in series [6] and 4.35 in [10]. Moreover, the result in series [7] and in [13] was Active.

The values above are taken from ChEMBL document CHEMBL5329218, “Novel styryl-thiazole hybrids as potential anti-Alzheimer's agents” (RSC Med Chem, 2023).
